Measured values as given in ChEMBL document CHEMBL1154766, “Synthesis and biological evaluation of new podophyllic aldehyde derivatives with cytotoxic and apoptosis-inducing activities” (2010).
Calls of active or inactive are those of the source. No cut-off for these calls is given here.

Experiments:
MDA-MB-231 = experiment: Cytotoxicity against human MDA-MB-231 cells after 72 hrs by SRB assay; assay type: functional; conditions: MDA-MB-231, 72 h
Method in brief: (§1)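 SRB growth assay: 5 × 10³ cells/well in RPMI, attached 18 h drug-free, then compound added in DMSO/H₂O 3:7 for 72 h. Fixed with cold 50% TCA 60 min at 4 °C, stained 0.4% SRB in 1% acetic acid 10 min, bound dye solubilized in Tris, OD 490 nm. GI50 from 100[(T−T0)/(C−T0)] = 50; mean of triplicates.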

A549 = experiment: Cytotoxicity against human A549 cells after 72 hrs by SRB assay; assay type: functional; conditions: A549, 72 h; method in brief: as §1
HT-29 [1] = experiment: Cytotoxicity against human HT-29 cells after 72 hrs by SRB assay; assay type: functional; conditions: HT-29, 72 h; method in brief: as §1
HT-29 [2] = experiment: Cell cycle arrest in human HT-29 cells assessed as accumulation at G2/M phase at 1 uM after 24 hrs by flow cytometry; assay type: functional
Method in brief: (§2)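 HT-29 cells incubated at 1 μM for 24, 48 or 72 h alongside untreated controls. (3-5) × 10⁵ cells fixed overnight in 70% ethanol at 4 °C, PBS-washed three times, then treated 1 h at room temperature with 1 mg/mL RNase A and 20 μg/mL propidium iodide. DNA content read by flow cytometry; apoptosis taken as % cells in sub-G1 peak. Representative of three independent experiments.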

HT-29 [3] = experiment: Induction of apoptosis in human HT-29 cells assessed as accumulation at subG1 phase at 1 uM after 48 hrs by flow cytometry; assay type: functional; method in brief: as §2
HT-29 [4] = experiment: Cell cycle arrest in human HT-29 cells assessed as accumulation at S phase at 1 uM after 24 hrs by flow cytometry; assay type: functional; method in brief: as §2
HT-29 [5] = experiment: Induction of apoptosis in human HT-29 cells assessed as accumulation at subG1 phase at 1 uM after 72 hrs by flow cytometry; assay type: functional; method in brief: as §2
HT-29 [6] = experiment: Induction of microtubule disruption in human HT-29 cells at 1 uM after 24 hrs; assay type: cell-based
Method in brief: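 HT-29 cells on poly-L-lysine coverslips exposed to 1 μM for 24 h, washed in HPEM (pH 6.6), fixed with 4% paraformaldehyde 15 min, permeabilized with 0.5% Triton X-100. Anti-α-tubulin mouse monoclonal (1:150, 1 h) then CY3 anti-mouse IgG (1 h, 4 °C); nuclei DAPI-stained; imaged by confocal microscopy. Representative of at least three experiments.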

HT-29 [7] = experiment: Cell cycle arrest in human HT-29 cells assessed as accumulation at S phase at 1 uM after 48 hrs by flow cytometry; assay type: functional; method in brief: as §2
HT-29 [8] = experiment: Induction of apoptosis in human HT-29 cells assessed as accumulation at subG1 phase at 1 uM after 24 hrs by flow cytometry; assay type: functional; method in brief: as §2
HT-29 [9] = experiment: Cell cycle arrest in human HT-29 cells assessed as accumulation at G0/G1 phase at 1 uM after 48 hrs by flow cytometry; assay type: functional; method in brief: as §2
HT-29 [10] = experiment: Cell cycle arrest in human HT-29 cells assessed as accumulation at G0/G1 phase at 1 uM after 72 hrs by flow cytometry; assay type: functional; method in brief: as §2
HT-29 [11] = experiment: Cell cycle arrest in human HT-29 cells assessed as accumulation at G2/M phase at 1 uM after 48 hrs by flow cytometry; assay type: functional; method in brief: as §2
HT-29 [12] = experiment: Cell cycle arrest in human HT-29 cells assessed as accumulation at S phase at 1 uM after 72 hrs by flow cytometry; assay type: functional; method in brief: as §2
HT-29 [13] = experiment: Cell cycle arrest in human HT-29 cells assessed as accumulation at G2/M phase at 1 uM after 72 hrs by flow cytometry; assay type: functional; method in brief: as §2
HT-29 [14] = experiment: Cell cycle arrest in human HT-29 cells assessed as accumulation at G0/G1 phase at 1 uM after 24 hrs by flow cytometry; assay type: functional; method in brief: as §2

SMILES	GI50 (MDA-MB-231) [nM]	GI50 (A549) [nM]	GI50 (HT-29 [1]) [nM]	other results
CCOC(=O)[C@H]1[C@H](c2cc(OC)c(OC)c(OC)c2)c2cc3c(cc2[C@H](O)[C@H]1CO)OCO3 [ETHYL PICROPODOPHYLLATE]	90	70	90	
C=CCOC(=O)[C@@H]1C(C=O)=Cc2cc3c(cc2[C@H]1c1cc(OC)c(OC)c(OC)c1)OCO3	150	30	20	Activity (HT-29 [2]): 91.3%; Activity (HT-29 [3]): 1.8%; Activity (HT-29 [4]): 4.5%; Activity (HT-29 [5]): 41.6%; Activity (HT-29 [6]): Active; Activity (HT-29 [7]): 3.9%; Activity (HT-29 [8]): 0.3%; Activity (HT-29 [9]): 10.9%; Activity (HT-29 [10]): 33.6%; Activity (HT-29 [11]): 83.4%; Activity (HT-29 [12]): 16.8%; Activity (HT-29 [13]): 8%; Activity (HT-29 [14]): 3.9%
CCOC(=O)[C@@H]1C(C=O)=Cc2cc3c(cc2[C@H]1c1cc(OC)c(OC)c(OC)c1)OCO3	540	180	200	
COc1cc([C@@H]2c3cc4c(cc3C=C(C=O)[C@H]2C(=O)OC/C=C/c2ccccc2)OCO4)cc(OC)c1OC	130	32	36	Activity (HT-29 [2]): 96.4%; Activity (HT-29 [3]): 5.2%; Activity (HT-29 [4]): 1.8%; Activity (HT-29 [5]): 33.7%; Activity (HT-29 [6]): Active; Activity (HT-29 [7]): 4.2%; Activity (HT-29 [8]): 0.4%; Activity (HT-29 [9]): 5.3%; Activity (HT-29 [10]): 21.1%; Activity (HT-29 [11]): 85.3%; Activity (HT-29 [12]): 22%; Activity (HT-29 [13]): 23.2%; Activity (HT-29 [14]): 1.4%
CCNC(=O)[C@@H]1C(C=O)=Cc2cc3c(cc2[C@H]1c1cc(OC)c(OC)c(OC)c1)OCO3	7100	4500	8000	Activity (HT-29 [2]): 13.5%; Activity (HT-29 [3]): 61.7%; Activity (HT-29 [4]): 9.8%; Activity (HT-29 [5]): 93.8%; Activity (HT-29 [6]): inactive; Activity (HT-29 [7]): 3%; Activity (HT-29 [8]): 25%; Activity (HT-29 [9]): 33%; Activity (HT-29 [10]): 5.3%; Activity (HT-29 [11]): 2.3%; Activity (HT-29 [12]): 0.5%; Activity (HT-29 [13]): 0.4%; Activity (HT-29 [14]): 51.7%
CCC/N=C/C1=Cc2cc3c(cc2[C@@H](c2cc(OC)c(OC)c(OC)c2)[C@@H]1C(=O)OCC)OCO3	1200	230	390	
COC(=O)[C@@H]1C(C=O)=Cc2cc3c(cc2[C@H]1c1cc(OC)c(OC)c(OC)c1)OCO3 [PODOPHYLLIC ALDEHYDE]	200	61	38	
CCOC(=O)COC(=O)[C@@H]1C(C=O)=Cc2cc3c(cc2[C@H]1c1cc(OC)c(OC)c(OC)c1)OCO3	110	13	28	Activity (HT-29 [2]): 97.6%; Activity (HT-29 [3]): 6.3%; Activity (HT-29 [4]): 0.9%; Activity (HT-29 [5]): 30.6%; Activity (HT-29 [6]): Active; Activity (HT-29 [7]): 3.4%; Activity (HT-29 [8]): 0.5%; Activity (HT-29 [9]): 4.7%; Activity (HT-29 [10]): 16.4%; Activity (HT-29 [11]): 85.6%; Activity (HT-29 [12]): 19.2%; Activity (HT-29 [13]): 33.8%; Activity (HT-29 [14]): 1%
COC(=O)[C@@H]1C(/C=N/c2ccc(OC)cc2)=Cc2cc3c(cc2[C@H]1c1cc(OC)c(OC)c(OC)c1)OCO3		94	9.4	
CCCCCCCOC(=O)[C@H]1[C@H](c2cc(OC)c(OC)c(OC)c2)c2cc3c(cc2[C@H](O)[C@H]1CO)OCO3 [HEPTYL PICROPODOPHYLLATE]	180	190	160	
COc1ccc(NC(=O)[C@@H]2C(C=O)=Cc3cc4c(cc3[C@H]2c2cc(OC)c(OC)c(OC)c2)OCO4)cc1	4600	1200	800	Activity (HT-29 [2]): 25.2%; Activity (HT-29 [3]): 45.2%; Activity (HT-29 [4]): 13.2%; Activity (HT-29 [5]): 52.6%; Activity (HT-29 [6]): inactive; Activity (HT-29 [7]): 1.8%; Activity (HT-29 [8]): 13.6%; Activity (HT-29 [9]): 50.4%; Activity (HT-29 [10]): 36.4%; Activity (HT-29 [11]): 2.6%; Activity (HT-29 [12]): 8.4%; Activity (HT-29 [13]): 2.6%; Activity (HT-29 [14]): 48%
C=CCOC(=O)[C@H]1[C@H](c2cc(OC)c(OC)c(OC)c2)c2cc3c(cc2[C@H](O)[C@H]1CO)OCO3 [ALLYL PICROPODOPHYLLATE]	110	120	80	
COc1cc([C@@H]2c3cc4c(cc3[C@H](O)[C@H]3COC(=O)[C@H]23)OCO4)cc(OC)c1OC [PODOFILOX]		12	24	
CCOC(=O)COC(=O)[C@H]1[C@H](c2cc(OC)c(OC)c(OC)c2)c2cc3c(cc2[C@H](O)[C@H]1CO)OCO3 [ETHOXYCARBONYLMETHYL PICROPODOPHYLLATE]	160	170	180	
COc1cc([C@@H]2c3cc4c(cc3[C@H](O)[C@@H](CO)[C@H]2C(=O)N2CCCC2)OCO4)cc(OC)c1OC [PICROPODOPHYLLIC ACID PYRROLIDINYL AMIDE]	7800	6800	7800	
COC(=O)[C@@H]1C(CNc2ccc(C)cc2)=Cc2cc3c(cc2[C@H]1c1cc(OC)c(OC)c(OC)c1)OCO3	1500	900	800	

SMILES	GI50 (MDA-MB-231) [nM]	GI50 (A549) [nM]	GI50 (HT-29 [1]) [nM]	other results
COc1ccc(NCC2=Cc3cc4c(cc3[C@@H](c3cc(OC)c(OC)c(OC)c3)[C@@H]2C(=O)N2CCCC2)OCO4)cc1	> 17000	15000	15000	
CCC/N=C/C1=Cc2cc3c(cc2[C@@H](c2cc(OC)c(OC)c(OC)c2)[C@@H]1C(=O)OCc1cc(OC)c(OC)c(OC)c1)OCO3	130	5.2	4.3	
COc1cc(COC(=O)[C@@H]2C(C=O)=Cc3cc4c(cc3[C@H]2c2cc(OC)c(OC)c(OC)c2)OCO4)cc(OC)c1OC	42	34	20	Activity (HT-29 [2]): 97.5%; Activity (HT-29 [3]): 8.6%; Activity (HT-29 [4]): 1.1%; Activity (HT-29 [5]): 32.3%; Activity (HT-29 [6]): Active; Activity (HT-29 [7]): 5.1%; Activity (HT-29 [8]): 0.5%; Activity (HT-29 [9]): 6.8%; Activity (HT-29 [10]): 18.3%; Activity (HT-29 [11]): 79.5%; Activity (HT-29 [12]): 12.9%; Activity (HT-29 [13]): 36.5%; Activity (HT-29 [14]): 0.9%
CCNC(=O)[C@H]1[C@H](c2cc(OC)c(OC)c(OC)c2)c2cc3c(cc2[C@H](O)[C@H]1CO)OCO3	10000	9800	10000	
COc1cc([C@@H]2c3cc4c(cc3[C@H](O)[C@@H](CO)[C@H]2C(=O)OC/C=C/c2ccccc2)OCO4)cc(OC)c1OC [CINNAMYL PICROPODOPHYLLATE]	180	200	150	
COC(=O)[C@@H]1C(CNc2ccc(OC)cc2)=Cc2cc3c(cc2[C@H]1c1cc(OC)c(OC)c(OC)c1)OCO3	2400	1000	700	
CCC/N=C/C1=Cc2cc3c(cc2[C@@H](c2cc(OC)c(OC)c(OC)c2)[C@@H]1C(=O)OC)OCO3	1300	41	41	
CCCNCC1=Cc2cc3c(cc2[C@@H](c2cc(OC)c(OC)c(OC)c2)[C@@H]1C(=O)OCc1cc(OC)c(OC)c(OC)c1)OCO3	6400	1900	2000	
CCNCC1=Cc2cc3c(cc2[C@@H](c2cc(OC)c(OC)c(OC)c2)[C@@H]1C(=O)N1CCCC1)OCO3	> 20000	> 20000	> 20000	
CC/N=C/C1=Cc2cc3c(cc2[C@@H](c2cc(OC)c(OC)c(OC)c2)[C@@H]1C(=O)OC)OCO3		22	2.2	
CCNCC1=Cc2cc3c(cc2[C@@H](c2cc(OC)c(OC)c(OC)c2)[C@@H]1C(=O)OC)OCO3	2600	700	400	
COc1cc([C@@H]2c3cc4c(cc3C=C(C=O)[C@H]2C(=O)N2CCCC2)OCO4)cc(OC)c1OC	8200	6600	7300	
CCCNCC1=Cc2cc3c(cc2[C@@H](c2cc(OC)c(OC)c(OC)c2)[C@@H]1C(=O)OC)OCO3	5500	1500	1000	
CCCNCC1=Cc2cc3c(cc2[C@@H](c2cc(OC)c(OC)c(OC)c2)[C@@H]1C(=O)OCC)OCO3	370	230	270	
COc1cc([C@@H]2c3cc4c(cc3[C@H](O)[C@@H](CO)[C@H]2C(=O)OCCCBr)OCO4)cc(OC)c1OC	34	> 17000	22	
